# FN deposition inh: fibronectin deposition inhibition; AH1F fibroblasts, Alexa488-fibronectin deposition fluorescence, overnight; inhibition, % at 12.6 µM; 350,000 tested, 0.086% active;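 active means mean inhibition across replicates of 30% or more, regardless of how many single replicates reach that level; inconclusive means mean under 30% yet at least half of replicates reach 30%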
#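 Schedule: 1 h cell adhesion before compound, then overnight fibronectin incubation; test system: AH1F fibroblast monolayer depositing Alexa488-labelled fibronectin into matrix; quantity: 10000 AH1F cells per well; probe or stimulus: fluorescent fibronectin at 24 nM final; signal: fluorescence, ex 485 nm, em 525 nm; evaluation: percent inhibition as loss of matrix-bound fibronectin fluorescence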
# CaV13 ICDI inh: Disruptors of the CACNA1D IQ motif to Ca2+-dependent inactivation inhibitor domain association, primary screening, Förster resonance energy transfer in intact living … | HEK cells, CFP/YFP FRET ICDI-IQ, plate reader, 10 min; percent FRET-ratio fall versus neutral wells | inhibition, % at 12.3 µM | 340,000 tested, 0.098% active;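 active means mean replicate inhibition of at least 30% and at least 1% of replicates passing that level; inconclusive means only one of the two criteria is met; inactive means neither criterion is met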
# DENV2 CPE: DENV2-induced cell death inhibition; DENV2-infected cells, cytopathic effect rescue, plate reader; CPE inhibition, % at 9.99 µM; 350,000 tested, 1.7% active; AID 651640; in the data active means CPE inhibition above about 20%, passing the limit was not always enough; inconclusive means no clear call, values can overlap the other calls; tested in BHK-21 cells
# XiGFP reactiv: X-chromosome reactivation activator. XiGFP mouse fibroblasts, % GFP-positive cells imaging, 3 d; cells co-treated with 5-aza-dC sensitizer; scaled so ellipticine positive control = 100%. activation, % at 7.58 µM. 360,000 tested, 0.055% active. AID 743238;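 active means mean normalized replicate activation at least 10% and every replicate at or above 10%; inconclusive means only one of the two criteria met; inactive means mean below 10% and not all replicates reach 10%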
#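 material = 68-5-11 XiGFP fibroblast line | medium = DMEM plus 5-aza-dC sensitizer | schedule = 3 days compound exposure | benchmarks = positive control ellipticine, 6 µM final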
# Casp6 inh: caspase-6 (human) enzyme inhibition | purified caspase-6, Z-VEID-R110 cleavage fluorescence | inhibition, % at 12.5 µM | 350,000 tested, 0.53% active | AID 686996;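 active means mean inhibition across replicates at least about 35%, with every replicate also reaching that limit, limit read from the data; inconclusive means only one of the two criteria met; inactive means neither criterion met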
# Target sequence (P55212 24-179 limits assumed): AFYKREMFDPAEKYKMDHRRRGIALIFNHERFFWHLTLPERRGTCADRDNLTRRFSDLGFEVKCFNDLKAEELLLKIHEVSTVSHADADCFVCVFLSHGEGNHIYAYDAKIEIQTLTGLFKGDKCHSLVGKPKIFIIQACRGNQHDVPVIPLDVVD
# Target sequence (P55212 194-293 limits assumed): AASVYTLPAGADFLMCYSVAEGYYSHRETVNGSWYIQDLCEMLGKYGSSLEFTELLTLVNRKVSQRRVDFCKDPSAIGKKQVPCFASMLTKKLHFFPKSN
# Numbers stand for hits; n = inactive; u = inconclusive; x = not tested or not shown; + = active, no number. Most compounds without a hit are left out; they make up all but 2% or so of the library.
SMILES,FN deposition inh,CaV13 ICDI inh,DENV2 CPE,XiGFP reactiv,Casp6 inh
O=C1Cc2cc(S(=O)(=O)N3CCN(c4ccc(C(=O)O)cc4)CC3)ccc2N1,n,n,n,n,38
COc1ccc(S(=O)(=O)N[C@@H]2CC[C@@H](CC(=O)N3CCN(c4ccccc4)CC3)O[C@H]2CO)cc1,n,x,n,n,n
C[C@H](CO)N1C[C@H](C)[C@@H](CN(C)C(=O)Nc2ccc(F)cc2)Oc2c(NC(=O)c3cnccn3)cccc2C1=O,x,x,u,n,n
Cc1[nH][nH]c(=O)c1C(c1ccc(-c2ccccc2C(=O)O)o1)c1c(C)[nH][nH]c1=O,n,n,n,n,x
C[C@@H]1CN([C@H](C)CO)C(=O)c2cc(NC(=O)CCCN(C)C)ccc2O[C@@H](C)CCCCO[C@H]1CN(C)C(=O)CCCN(C)C,n,x,x,n,x
CC(=NNc1nc2ccccc2o1)c1cc2ccccc2cn1,n,n,n,72.9,n
CN(C)/C=C1/C=C(C=O)OC1=O,n,n,n,n,44.9
O=C(O)C1Nc2c(O)cccc2C2C=CCC12 (stereo not drawn),n,n,n,n,92
NC(=O)/C(=C/c1ccco1)C(N)=S,n,n,n,n,35
O=C(Nc1ccccc1Cl)c1cc(S(=O)(=O)N2CCCCC2)ccc1N1CCOCC1,n,n,x,x,x
O=C(NS(=O)(=O)c1ccc(Cl)s1)c1ccccc1,n,46,n,n,n
OCC[C@H]1C[C@H](O)[C@@H](O)[C@@]2(Cc3ccccc3CCO2)O1,n,n,u,n,n
COc1ccc2c3c(n(C)c2c1)[C@H](CO)N(C(=O)NC(C)C)CC31CCN(CC2CCCCC2)CC1,x,x,n,n,x
COc1ccc2c3c(n(C)c2c1)[C@H](CO)N(C(=O)c1ccc(F)cc1)CC31CN(CC2CCOCC2)C1,n,x,n,n,n
COc1ccc(CN(C)C[C@@H]2Oc3c(NC(=O)NC4CCCCC4)cccc3C(=O)N([C@H](C)CO)C[C@@H]2C)cc1,n,x,n,n,n
Cc1cc(OCc2cc(C(=O)N(C)Cc3ccccn3)no2)cc(C)c1Cl,n,n,n,n,n
COc1ccc(S(=O)(=O)N(C)C[C@H]2OCCCC[C@H](C)Oc3ccc(NC(=O)CCCN(C)C)cc3C(=O)N([C@@H](C)CO)C[C@@H]2C)cc1,x,x,n,n,n
O=C(CC(F)(F)F)N1C[C@@H]2[C@H](c3ccccc31)[C@@H](CO)N2C(=O)C1CC1,n,x,36,n,n
CCN1CCN(Cc2ccc(NC(=O)c3ccc(C)c(NC(=O)c4nccn4C)c3)cc2C(F)(F)F)CC1,n,n,n,n,n
O=Cc1ccc(Oc2nc(Cl)ncc2F)cc1,n,n,n,n,42.0
CC=Cc1ccc2n(c1=O)C[C@H]1[C@H](CO)[C@@H](C(=O)NCC(F)(F)F)N(CC3CC3)[C@@H]21 (mixture of isomers),x,x,n,n,n
C[C@@H]1CN([C@@H](C)CO)C(=O)c2cc(NS(C)(=O)=O)ccc2O[C@@H](C)CCCCO[C@@H]1CN(C)C(=O)Nc1ccc(C(F)(F)F)cc1,x,x,46.4,n,n
Cc1cc(C)c(C(=O)N2CCCC(Nc3ccc(F)cc3)C2)o1 (stereo not drawn),n,n,n,n,n
COCC(=O)N1C[C@H]2CON(C)[C@H]2C[C@H]1c1cccc(-c2ccccc2)c1,n,n,34,x,n
COc1ccc2c3c([nH]c2c1)[C@@H](CO)N(Cc1nccs1)CC31CN(C(=O)C2CCOCC2)C1,x,x,n,n,x
SMILES,FN deposition inh,CaV13 ICDI inh,DENV2 CPE,XiGFP reactiv,Casp6 inh
C[C@H](CO)N1C[C@H](C)[C@@H](CN(C)C(=O)C2CCC2)Oc2cc(-c3ccccc3)ccc2S1(=O)=O,x,x,x,n,x
CCCCn1c(SCc2nc(N)nc(Nc3ccccc3C)n2)nc2ccccc2c1=O,x,n,x,x,x
Clc1ccccc1Nc1nc(NCc2ccccc2)nc2ccsc12,n,n,n,n,n
O=C1CCCCn2cc(nn2)COC[C@H](c2ccccc2)N1,n,x,x,n,x
Fc1ccc(/C=N/NC(=S)Nc2cccnc2)cc1,n,n,n,n,48
O=C(NN1C(=O)CSC1=S)C(=O)NN1C(=O)CSC1=S,n,n,n,n,51.0
OCC[C@@H]1C[C@@H](O)[C@H](O)[C@@]2(CCCO2)O1,n,n,n,n,n
CCN1[C@@H]2c3ccc(-c4cccc(F)c4)c(=O)n3C[C@@H]2[C@@H](CO)[C@@H]1C(=O)N[C@@H](C)c1ccccc1,x,x,n,n,n
CC(=O)c1cccc(-c2ccc3c(=O)[nH]c(Nc4ccccc4)cc3c2)c1,n,n,n,n,94.7
O=c1[nH]c2ccccc2nc1/C=C/c1ccccc1,n,+,n,n,n
Cc1cc(-n2c(=O)c(C#N)cc3c(=O)n4cccc(C)c4nc32)no1,n,43,x,x,x
Cc1ccc(S(=O)(=O)N(C)C[C@H]2Oc3ccc(NC(=O)Nc4ccc(F)cc4)cc3CC(=O)N([C@H](C)CO)C[C@@H]2C)cc1,x,x,80.3,n,n
CCCC(=O)OC[C@H]1CN(C2CCCC2)S(=O)(=O)c2c(F)cccc2O1,n,n,49.0,n,n
C/C=C/c1ccc([C@H]2[C@@H](CO)N(C(=O)NC(C)C)[C@H]2CN(C)C(=O)CC)cc1,x,x,n,n,x
C/C=C/c1ccc([C@H]2[C@@H](CO)N(CC3CCCCC3)[C@@H]2CNC(C)C)cc1,n,x,n,n,n
COc1cc(N)c(Cl)cc1C(=O)NC1CCN(Cc2ccccc2)CC1,x,n,n,n,49
CCOc1ccc(C(=O)COC(=O)C2CCN(c3ccc(C(F)(F)F)cn3)CC2)cc1,n,n,74,n,n
O=C(OCc1ccccc1)N1CCC2CC1c1ccc(N3CCNCC3)cc12 (stereo not drawn),x,n,75.4,n,n
O=C(CSc1nc2ncc(Cl)cc2[nH]1)c1c[nH]c2ccccc12,33,n,n,n,n
O=C1C=C(c2ccc(F)c(Cl)c2)C[C@@H](c2ccc(F)cc2)C1,n,n,23,n,n
Cc1ccc(S(=O)(=O)Nc2ccc3c(c2)C(=O)N([C@H](C)CO)C[C@@H](C)[C@@H](CN(C)C(=O)Nc2ccc4c(c2)OCO4)OCCCC[C@H](C)O3)cc1,n,x,n,n,n
COc1cccc(NC(=O)CSc2nnc(-c3ccco3)c(-c3ccco3)n2)c1,n,n,n,n,43
C[C@H]1CN([C@@H](C)CO)C(=O)c2cc(NC(=O)CCC(F)(F)F)ccc2O[C@H]1CN(C)Cc1ccc(C(=O)Nc2ccccc2N)cc1,x,x,n,n,n
CO[C@@H]1CN(C)C(=O)c2cc(NC(C)=O)ccc2OC[C@H](C)N(Cc2nccs2)C[C@@H]1C,n,x,58.7,n,n
COCCNC(=O)c1cc2cc3ccc(OC)cc3nc2o1,n,n,25,n,n

# High-throughput results: PubChem, Broad Institute
